Measurements taken from ChEMBL document CHEMBL4261638, “Synthesis and in vitro evaluation of diverse heterocyclic diphenolic compounds as inhibitors of DYRK1A” (Bioorg Med Chem, 2018).

Tests used:
[1] = target: Dual specificity tyrosine-phosphorylation-regulated kinase 1A (Homo sapiens) (UniProt Q13627); assay: Inhibition of N-terminal His-tagged human Dyrk1A (126 to 490 residues) expressed in Escherichia coli BL21 (DE3) cells at 1 uM using Woodtide as substrate assessed as remaining enzyme activity after 10 mins in presence of [gamma-32P]-ATP by microbeta scintillation counting method
Summary of the method: (§1)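 Recombinant DYRK1A kinase assay with Woodtide as the peptide substrate and ATP at 100 μM. Each compound was tested at two concentrations, 1 μM and 10 μM. Results are given as the percentage of DYRK1A activity remaining relative to the uninhibited enzyme.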

[2] = target: Dual specificity tyrosine-phosphorylation-regulated kinase 1A (Homo sapiens) (UniProt Q13627); assay: Inhibition of N-terminal His-tagged human Dyrk1A (126 to 490 residues) expressed in Escherichia coli BL21 (DE3) cells at 10 uM using Woodtide as substrate assessed as remaining enzyme activity after 10 mins in presence of [gamma-32P]-ATP by microbeta scintillation counting method; summary of the method: as §1

Activity [1] [%]	Activity [2] [%]	SMILES
100	79	Oc1ccc(-c2nc[nH]c2-c2ccc(O)cc2)cc1
67	30	Oc1ccc(-c2cnc3nccc(-c4ccc(O)cc4)c3c2)cc1
94	99	Oc1ccc(CCOc2cncc3nnc(-c4ccc(O)cc4)n23)cc1
110	98	Oc1ccc(-c2ccc(-c3cc(-c4ccc(O)cc4)n[nH]3)nc2)cc1
99	99	O=C(Nc1ccc(O)cc1)c1cncc2nnc(-c3ccc(O)cc3)n12
74	43	Nc1nc2ccc(-c3ccc(O)cc3)cc2n1-c1ccc(O)cc1
3.3	3.3	Oc1ccc(-c2cnc3[nH]cc(-c4ccc(O)cc4)c3c2)cc1
90	83	Oc1ccc(-c2ccnc(-c3cc(-c4ccc(O)cc4)ccn3)c2)cc1
106	107	CC(=O)Nc1nc2ccc(-c3ccc(O)cc3)cc2n1-c1ccc(O)cc1
104	113	Oc1ccc2c(c1)CNc1cc(O)ccc1N2
104	102	O=C(Nc1cccc(O)c1)c1cncc2nnc(-c3ccc(O)cc3)n12
64	9	Oc1ccc(-c2ccnc(-c3cc(-c4ccc(O)cc4)n[nH]3)c2)cc1
94	91	Oc1ccc(-c2nnc3cncc(OCCc4cccc(O)c4)n23)cc1
